Active and inactive are the calls of the source.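 The calls were made as follows: active = luminescence gain over solvent baseline above 10% of the positive control response, limit may shift with hit yield; inactive = the rest, including opposite-direction effects.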
Experiments:
[1] = system: U2OS HRE-luciferase reporter, HIF pathway activation, luminescence; test: HIF pathway activators, HRE-luciferase reporter, dose response, cell-based, U2OS HRE-luc, luminescence, dry powder, set 2 (AID 488805)
In short: (§1)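 System: U2OS cells with HRE-luciferase reporter / Quantity: 6,000 cells/well / Medium: Phenol-free DMEM, 10% FBS / Compound dosing: 8-point, 3-fold dilution series / Incubation: 24 h compound treatment, 37 °C / Detection: Steady-Glo luminescence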

[2] = as above; details: U2OS HRE-luciferase reporter, HIF pathway activation, luminescence, stronger effect = higher value
In short: as §1

`OCC1CCN(c2nc(-c3ccccn3)nnc2-c2ccccc2)CC1` gave an AC50 [1] of 18.7 µM.
For `O=C(NC1Cc2ccccc2C1)c1cc(-c2ccccc2)on1`, the max activation ([2]; at 4.6 µM) was 2.61% (inactive).
In the case of `Cc1cccc(Nc2nc(-c3ccccn3)nnc2-c2ccccc2)n1`, the AC50 [1] is reported as 25.6 µM.
Molecule `c1ccc(-c2nnc(-c3ccccn3)nc2N2CCN(c3ccncc3)CC2)cc1` has an AC50 [1] of 8.32 µM.
In the case of `c1ccc(-c2nnc(-c3ccccn3)nc2NCCCN2CCOCC2)cc1`, the AC50 [1] is reported as 11 µM.
Molecule `c1ccc(-c2nnc(Nc3nc(-c4ccccn4)nnc3-c3ccccc3)s2)cc1` has an AC50 [1] of 6.81 µM.
`CN(C)c1nc(-c2ccccn2)nnc1-c1ccccc1` gave an AC50 [1] of 11.7 µM.
In the case of `O=C(c1cc(-c2ccccc2)on1)N1CCC(N2CCCC2)CC1`, the max activation ([2]; at 38 µM) is reported as 3.88% (inactive).
With `Cc1cccc(NC(=O)c2cc(-c3ccccc3)on2)n1` the max activation ([2]; at 38 µM) was -6.71% (inactive).
For `O=C(NCc1ccccc1)c1cc(-c2ccccc2)on1`, the max activation ([2]; at 0.056 µM) was 1.94% (inactive).
With `c1ccc(-c2nnc(-c3ccccn3)nc2N2CCC(N3CCOCC3)CC2)cc1` the AC50 [1] was 8.79 µM.
With `Cc1ccccc1CNc1nc(-c2ccccn2)nnc1-c1ccccc1` the AC50 [1] was 6.05 µM.
In the case of `O=C(Nc1nc2ccccc2s1)c1cc(-c2ccccc2)on1`, the max activation ([2]; at 4.6 µM) is reported as -2.04% (inactive).
For `O=C(NCCN1CCCCC1)c1cc(-c2ccccc2)on1`, the max activation ([2]; at 0.056 µM) was -1.17% (inactive).
In the case of `O=C(Nc1ncc2ccccc2n1)c1cc(-c2ccccc2)on1`, the max activation ([2]; at 0.056 µM) is reported as 0.964% (inactive).
With `O=C(c1cc(-c2ccccc2)on1)N1CCc2cccnc21` the max activation ([2]; at 38 µM) was 2.94% (inactive).
For `Cc1cccc(CNC(=O)c2cc(-c3ccccc3)on2)c1`, the max activation ([2]; at 0.5 µM) was -4.69% (inactive).
For `O=C(NCCCn1ccnc1)c1cc(-c2ccccc2)on1`, the AC50 [1] was 8.16 µM.
With `O=C(NCCCN1CCOCC1)c1cc(-c2ccccc2)on1` the AC50 [1] was 9.51 µM.
With `O=C(NCC1CC1)c1cc(-c2ccccc2)on1` the max activation ([2]; at 13.5 µM) was 7.82% (inactive).
In the case of `CC(C)(C)CCNC(=O)c1cc(-c2ccccc2)on1`, the max activation ([2]; at 4.6 µM) is reported as 1.55% (inactive).
`c1ccc(CNc2nc(-c3ccccn3)nnc2-c2ccccc2)cc1` gave an AC50 [1] of 7.03 µM.
For `O=C(NCC1CCCCC1)c1cc(-c2ccccc2)on1`, the max activation ([2]; at 0.16 µM) was 1.14% (inactive).
In the case of `O=C(Nc1nnc(-c2ccccc2)s1)c1cc(-c2ccccc2)on1`, the max activation ([2]; at 0.056 µM) is reported as -3.85% (inactive).
With `Cc1ccc(CNc2nc(-c3ccccn3)nnc2-c2ccccc2)cc1` the AC50 [1] was 3.29 µM.
With `CN(C)CCNC(=O)c1cc(-c2ccccc2)on1` the max activation ([2]; at 0.5 µM) was -2.73% (inactive).
For `c1ccc(-c2nnc(-c3ccccn3)nc2NCC2CCCCC2)cc1`, the AC50 [1] was 3.12 µM.
In the case of `Cn1c(-c2ccccc2)cnc1NC(=O)c1cc(-c2ccccc2)on1`, the max activation ([2]; at 38 µM) is reported as 2.14% (inactive).
`C=CCNc1nc(-c2ccccn2)nnc1-c1ccccc1` gave an AC50 [1] of 8.3 µM.
`OCCCNc1nc(-c2ccccn2)nnc1-c1ccccc1` showed an AC50 [1] of 21.3 µM.
For `Cc1ccc(NC(=O)c2cc(-c3ccccc3)on2)cn1`, the max activation ([2]; at 38 µM) was 4.68% (inactive).
For `CN1CCN(C(=O)c2cc(-c3ccccc3)on2)CC1`, the max activation ([2]; at 38 µM) was -5.2% (inactive).
Work on `c1ccc(-c2nnc(-c3ccccn3)nc2Nc2cnc3ccccc3n2)cc1` yielded an AC50 [1] of 6.4 µM.
`c1ccc(-c2nnc(-c3ccccn3)nc2NCC2CC2)cc1` gave an AC50 [1] of 12.3 µM.
For `O=C(Nc1nc(-c2ccccc2)cs1)c1cc(-c2ccccc2)on1`, the max activation ([2]; at 4.6 µM) was 6.53% (inactive).
With `O=C(Nc1ccc2ccccc2n1)c1cc(-c2ccccc2)on1` the max activation ([2]; at 0.5 µM) was -5.52% (inactive).
In the case of `CC(C)(C)CCNc1nc(-c2ccccn2)nnc1-c1ccccc1`, the AC50 [1] is reported as 2.59 µM.
In the case of `CN1CCN(c2nc(-c3ccccn3)nnc2-c2ccccc2)CC1`, the AC50 [1] is reported as 14.5 µM.
In the case of `O=C(Nc1cnc2ccccc2c1)c1cc(-c2ccccc2)on1`, the max activation ([2]; at 38 µM) is reported as 2.22% (inactive).
`c1ccc(-c2csc(Nc3nc(-c4ccccn4)nnc3-c3ccccc3)n2)cc1` gave an AC50 [1] of 2.84 µM.
In the case of `Cn1c(-c2ccccc2)cnc1Nc1nc(-c2ccccn2)nnc1-c1ccccc1`, the max activation ([2]; at 0.5 µM) is reported as -0.998% (inactive).
With `Cc1ccccc1CNC(=O)c1cc(-c2ccccc2)on1` the max activation ([2]; at 0.5 µM) was 2.16% (inactive).
With `O=C(c1cc(-c2ccccc2)on1)N1CCN(c2ccncc2)CC1` the max activation ([2]; at 4.6 µM) was 6.21% (inactive).
For `Cc1ccc(Nc2nc(-c3ccccn3)nnc2-c2ccccc2)cn1`, the AC50 [1] was 27.9 µM.
`c1ccc(-c2nnc(-c3ccccn3)nc2NCCN2CCOCC2)cc1` showed an AC50 [1] of 18.1 µM.
For `Cn1c(NC(=O)c2cc(-c3ccccc3)on2)nc2ccccc21`, the max activation ([2]; at 0.056 µM) was 1.19% (inactive).
In the case of `O=C(Nc1ncc(-c2ccccc2)o1)c1cc(-c2ccccc2)on1`, the max activation ([2]; at 0.5 µM) is reported as -7.77% (inactive).
With `O=C(NC1CCc2ccccc2C1)c1cc(-c2ccccc2)on1` (stereo unspecified) the max activation ([2]; at 0.056 µM) was -4.31% (inactive).
For `O=C(Nc1cn2ccccc2n1)c1cc(-c2ccccc2)on1`, the max activation ([2]; at 0.5 µM) was -5.84% (inactive).
In the case of `Cc1ccc(CNC(=O)c2cc(-c3ccccc3)on2)cc1`, the max activation ([2]; at 0.056 µM) is reported as -4.17% (inactive).
For `O=C(NCCCO)c1cc(-c2ccccc2)on1`, the max activation ([2]; at 13.5 µM) was 8.74% (inactive).
`O=C(NCCCCO)c1cc(-c2ccccc2)on1` gave an AC50 [1] of 10.5 µM.
`Cc1cccc(CNc2nc(-c3ccccn3)nnc2-c2ccccc2)c1` showed an AC50 [1] of 3.29 µM.
With `O=C(c1cc(-c2ccccc2)on1)N1CCC(CO)CC1` the max activation ([2]; at 0.056 µM) was -6.22% (inactive).
For `O=C(c1cc(-c2ccccc2)on1)N1CCC(N2CCOCC2)CC1`, the max activation ([2]; at 4.6 µM) was 1.93% (inactive).
With `c1ccc(-c2nnc(-c3ccccn3)nc2Nc2nc3ccccc3s2)cc1` the AC50 [1] was 8.19 µM.

Reference: PubChem BioAssay AID488805 (Broad Institute, 2010)
